Assay outcomes as filed in PubChem.
TDP2 absorb: human TDP2 enzyme inhibitors, primary screen, biochemical, epi absorbance, recombinant enzyme | Tyrosyl-DNA phosphodiesterase 2 (Homo sapiens), O95551 | T5PNP hydrolysis, p-nitrophenol absorbance 415 nm | inhibition, % at 12.8 µM | hit rate 0.34% among 370,000 | AID 720702, 2013;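 active = inhibition above the mean of all tested compounds plus 3 SD, set per campaign, cut at about 25% in these data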
Target sequence (O95551 whole entry, looked up): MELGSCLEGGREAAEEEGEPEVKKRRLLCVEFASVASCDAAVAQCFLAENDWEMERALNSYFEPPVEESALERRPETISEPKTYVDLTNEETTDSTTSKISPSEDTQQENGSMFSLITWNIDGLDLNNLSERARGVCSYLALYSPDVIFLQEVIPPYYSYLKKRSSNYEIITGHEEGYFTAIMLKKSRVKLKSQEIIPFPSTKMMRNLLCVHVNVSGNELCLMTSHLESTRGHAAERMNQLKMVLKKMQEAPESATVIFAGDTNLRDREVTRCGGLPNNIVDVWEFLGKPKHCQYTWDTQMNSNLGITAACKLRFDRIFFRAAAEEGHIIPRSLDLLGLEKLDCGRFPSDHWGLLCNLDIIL
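Incubation: 2 h at 37 °C; Test system: recombinant human TDP2; Quantity: enzyme 120 nM; Read-out basis: percent inhibition; Medium: 50 mM Tris-HCl pH 7.5 with Mg2+, KCl, DTT, BSA; Repeats: single replicate; Compound: 12.8 µM single point, 1% DMSO; Signal: epi absorbance; Reagent: 5 mM T5PNP chromogenic substrate; Benchmarks: no-enzyme high, DMSO-plus-enzyme low.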
SIAE primary: human SIAE inhibitors, primary screen, biochemical, fluorescence polarization, FP-Rh probe, 1536-well HTS | Sialate O-acetylesterase (Homo sapiens), Q9HAT2 | SIAE FP-Rh probe binding | inhibition, % at 9.66 µM | hit rate 0.69% among 370,000 | AID 1053197, 2014;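 active = inhibition above a cutoff: mean of compounds within the control limits plus 3 SD of those, cut at about 17% in these data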
ABHD4 inh: ABHD4 inhibitors, primary screen, biochemical, fluorescence polarization, mouse; (Lyso)-N-acylphosphatidylethanolamine lipase (Mus musculus), Q8VD66; purified mABHD4, FP-Rh probe fluorescence polarization; inhibition, % at 8.92 µM; hit rate 0.54% among 370,000;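 active = inhibition exceeding the mean over every tested compound plus 3 SD, cut at about 30% in these data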
Target sequence (Q8VD66 whole entry, looked up): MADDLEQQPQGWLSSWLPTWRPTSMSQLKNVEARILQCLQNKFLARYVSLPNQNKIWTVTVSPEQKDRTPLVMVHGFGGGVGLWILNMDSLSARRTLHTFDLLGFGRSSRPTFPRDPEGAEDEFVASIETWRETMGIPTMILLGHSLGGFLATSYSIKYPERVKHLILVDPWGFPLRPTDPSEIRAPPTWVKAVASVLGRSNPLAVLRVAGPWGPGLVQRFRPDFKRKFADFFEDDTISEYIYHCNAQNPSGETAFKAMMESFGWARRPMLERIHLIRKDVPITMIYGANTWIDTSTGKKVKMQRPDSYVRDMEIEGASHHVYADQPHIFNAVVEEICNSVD
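assay system = mABHD4 protein | compound dosing = single nominal dose of 8.92 µM, 0.89% DMSO final | read-out basis = percent inhibition of probe binding, normalized to plate controls | schedule = Enzyme–compound pre-incubation 45 min, then probe 60 min, both 25 °C | detection = fluorescence polarization, excitation 525 nm, emission 598 nm, BODIPY TMR filters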
LEDGF integ inh: blockers of LEDGF/p75-dependent integrase strand transfer – biochemical, TR-FRET, high throughput, primary screen | TR-FRET IN-LEDGF/p75 DNA integration, Eu/Cy5 | inhibition, % at 3.7 µM | hit rate 0.64% among 370,000 | HIV-1 integrase (with human LEDGF/p75);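 active = inhibition above the screen-wide mean plus 3 SD, cut at about 13% in these data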;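 also: signal is the Cy5 over europium emission ratio at 671 and 618 nm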
HTRA1 inhibitor: HTRA1 serine protease inhibitors, primary screen, biochemical, fluorescence polarization, HTS | recombinant HTRA1, FP-rhodamine activity-based probe | inhibition, % at 5.96 µM | hit rate 0.5% among 340,000; in the data active = inhibition above about 36%
TCR-CD3 inh: inhibitors of human TCR-CD3 interaction, primary screen, biochemical, fluorescence, TAMRA-labeled TCR probe; AID 651800, 2012; hit rate 0.37% among 360,000; inhibition, % at 9.4 µM; T-cell receptor (TCR);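 also: recombinant mutant TCR 2C K166C tagged with TAMRA read by polarization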
BSA TAMRA ctr: compounds interfering with TAMRA-BSA probe, counter-screen for TCR-CD3 interaction inhibitor project, biochemical, fluorescence, TAMRA-labeled BSA; shares compounds with TCR-CD3 inh; TAMRA-labeled BSA probe fluorescence counterscreen; inhibition, % at 9.4 µM; hit rate 10% among 1,200; in the data active = inhibition above about 23%
TCR-CD3 inh conf: TCR-CD3 interaction inhibitors, retest, confirmation, biochemical, fluorescence, TAMRA-labeled TCR probe. AID 652036, 2013. shares compounds with TCR-CD3 inh. inhibition, % at 9.4 µM. hit rate 48% among 1,200. TAMRA-labeled TCR probe fluorescence binding assay
Each line names hits and unclear results; the compound was inactive in the other large screens (follow-up assays come after a bar, where shown). Most compounds without a hit are left out; they make up all but 2.2% or so of the library. Rule as the data show it, unless noted: active = inhibition above about 19%; inactive = the rest.

CCOc1cccc(/C=N/NC(=S)Nc2cc(S(=O)(=O)N3CCOCC3)ccc2N2CCOCC2)c1O	TCR-CD3 inh 21 | BSA TAMRA ctr inactive | TCR-CD3 inh conf inactive
Cc1c(NC(=S)N/N=C/c2cc([N+](=O)[O-])ccc2O)c(=O)n(-c2ccccc2)n1C	TCR-CD3 inh 32 | BSA TAMRA ctr inactive | TCR-CD3 inh conf 31
O=C(NCc1ccccc1)[C@@H]1CCCN1C(=O)[C@H]1CCCN1C(=O)c1ccccc1C(F)(F)F	none (no result: HTRA1 inhibitor)
COc1cc(CCN=Cc2cccc(OC)c2O)c([N+](=O)[O-])cc1OC	none (no result: HTRA1 inhibitor)
Cc1cccc(Nc2nnc(SCC(=O)Nc3ccccc3[N+](=O)[O-])s2)c1C	none
COc1ccc(C2C(C#N)=C(N)OC3=C2C(=O)CCC3)cc1Cn1nc(C)c([N+](=O)[O-])c1C (configuration not stated)	TCR-CD3 inh 42 | BSA TAMRA ctr inactive | TCR-CD3 inh conf inactive
O=C(N/N=C/c1cc([N+](=O)[O-])ccc1O)c1cccc(N2CCCC2=O)c1	TCR-CD3 inh 46 | BSA TAMRA ctr inactive | TCR-CD3 inh conf 37
O=C(Nc1nc2ncccn2c1-c1ccc(F)c(F)c1)c1ccccc1	none (no result: HTRA1 inhibitor, TCR-CD3 inh)
O=C(NCCc1cccc(Cl)c1)c1ccc(Cl)c([N+](=O)[O-])c1	TCR-CD3 inh 30 | BSA TAMRA ctr inactive | TCR-CD3 inh conf inactive
COc1cc(-c2ccc3c(=O)c4ccccc4n(C)c3c2)cc(OC)c1OC	none
Cc1nn(C)c(C(=O)N/N=C/c2ccc(Br)cc2)c1Cl	TCR-CD3 inh 21 | BSA TAMRA ctr inactive | TCR-CD3 inh conf inactive
Cc1nnc(NS(=O)(=O)c2ccc(N)cc2)s1	none
O=C(N/N=C/c1cc([N+](=O)[O-])ccc1O)c1cccc2cc[nH]c12	TCR-CD3 inh 20 | BSA TAMRA ctr inactive | TCR-CD3 inh conf inactive
Cc1nnc(NC(=O)CSc2nnc(CC(=O)Nc3ccccc3F)n2C)s1	TCR-CD3 inh 66 | BSA TAMRA ctr inactive | TCR-CD3 inh conf inactive
Cc1ccc2nc(-c3ccc(O)cc3)oc2c1	none
CC(C)c1ccc(N2C(=O)/C(=C/N(C)C)SC2=S)cc1	TCR-CD3 inh 67 | BSA TAMRA ctr 150 | TCR-CD3 inh conf 132
O=C(OCC#CCSc1nnc(-c2cccc3ccccc23)o1)c1cccc(C(F)(F)F)c1	none (no result: HTRA1 inhibitor, TCR-CD3 inh)
COc1cc(OC)c(N(C)S(=O)(=O)c2cccc(C(=O)Nc3nnc(C4CC4)s3)c2)cc1Cl	TCR-CD3 inh 21 | BSA TAMRA ctr inactive | TCR-CD3 inh conf inactive
C[C@H](CO)N1C[C@H](C)[C@H](CN(C)C(=O)C2CCCCC2)OCc2cnnn2CCCC1=O	none (no result: HTRA1 inhibitor)
CC1(C)CC(=O)C2=C(C1)NC1=C(C(=O)c3ccccc31)C2c1cccnc1 (configuration not stated)	none
Fc1ccccc1-c1nc(N2CCCCC2)c2ccccc2n1	TCR-CD3 inh 28 | BSA TAMRA ctr inactive | TCR-CD3 inh conf inactive
O=C(CN(c1cccc(Br)c1)S(=O)(=O)c1ccccc1)N/N=C/c1cc([N+](=O)[O-])ccc1O	TCR-CD3 inh 30 (no result: HTRA1 inhibitor) | BSA TAMRA ctr inactive | TCR-CD3 inh conf 28
CCc1ccc(N2CC(C(=O)N/N=C/c3cc([N+](=O)[O-])ccc3O)CC2=O)cc1 (configuration not stated)	TCR-CD3 inh 31 (no result: HTRA1 inhibitor) | BSA TAMRA ctr inactive | TCR-CD3 inh conf 26
N#Cc1c(SCC(=O)Nc2nc3ccccc3s2)sc2c(O)cc(=O)[nH]c12	TCR-CD3 inh 19 | BSA TAMRA ctr inactive | TCR-CD3 inh conf inactive
c1ccc(-n2c(SCc3cccc4ccccc34)nnc2-c2ccncc2)cc1	none (no result: HTRA1 inhibitor, TCR-CD3 inh)
O=c1c2cccnc2[nH]c(=S)n1Cc1ccccc1	none
CCCSc1nnc(NC(=O)CSc2sc3c(O)cc(=O)[nH]c3c2C#N)s1	TCR-CD3 inh 31 | BSA TAMRA ctr inactive | TCR-CD3 inh conf inactive
C/C(=N\NC(=O)c1nnn(-c2nonc2N)c1-c1ccccc1)c1ccccc1O	TCR-CD3 inh 49 | BSA TAMRA ctr inactive | TCR-CD3 inh conf 30
CCCCCC(=O)NC(=S)NC1C2CC3CC(C2)CC1C3 (configuration not stated)	TCR-CD3 inh 35 | BSA TAMRA ctr inactive | TCR-CD3 inh conf 29
Cc1ccc(Cn2ccsc2=NC(=O)COC(=O)c2ccc(NC(=O)CC#N)cc2)cc1	TCR-CD3 inh 27 | BSA TAMRA ctr inactive | TCR-CD3 inh conf inactive
O=C(C(=O)N1CCN(C(=O)c2cccs2)CC1)c1cccc(C(F)(F)F)c1	none (no result: HTRA1 inhibitor)
CC(=O)N[C@@H]1C[C@@H]2O[C@@H](CO)CC[C@@H]2O[C@@H]1CCc1ccc(C#CC2(O)CCCC2)cc1	none (no result: HTRA1 inhibitor, TCR-CD3 inh)
Oc1cccc(Nc2nc(O)c(/C=C3\C=Nc4ccccc43)s2)c1	none
O=C(CCC(=O)N/N=C/c1cc(Cl)cc(Cl)c1O)NCc1ccccc1	TCR-CD3 inh 21 | BSA TAMRA ctr inactive | TCR-CD3 inh conf 23
COc1ccccc1CNC(=O)C(=O)Nc1nccs1	none
O=S(=O)(c1ccc2nc(-c3ccccc3)[nH]c2c1)N1CCN(c2ccc(Cl)cc2)CC1	TCR-CD3 inh 38 | BSA TAMRA ctr inactive | TCR-CD3 inh conf inactive
C#CCn1c(=NC(=O)c2ccc(S(=O)(=O)N3CCCc4ccccc43)cc2)sc2cc(S(N)(=O)=O)ccc21	TCR-CD3 inh 21 | BSA TAMRA ctr inactive | TCR-CD3 inh conf 23
O=C(C(=O)N1CCN(C(=O)c2cc(C(F)(F)F)cc(C(F)(F)F)c2)CC1)c1cccc(C(F)(F)F)c1	none (no result: HTRA1 inhibitor)
O=C(CSc1nc2ccccc2s1)N/N=C/c1cc([N+](=O)[O-])ccc1O	TCR-CD3 inh 34 | BSA TAMRA ctr inactive | TCR-CD3 inh conf 31
O=[N+]([O-])c1c(Nc2ccccc2O)ccc2nonc12	none
